Experimental data gathered from unrelated publications.
AGTR1: Type-1 angiotensin II receptor (AGTR1, Homo sapiens, UniProt P30556)
DRD2: D(2) dopamine receptor (DRD2, Homo sapiens, UniProt P14416)
BRAF V600E: Serine/threonine-protein kinase B-raf (BRAF, Homo sapiens, UniProt P15056, V600E)
Blk: Tyrosine-protein kinase Blk (Blk, Mus musculus, UniProt P16277)
ADORA3: Adenosine receptor A3 (ADORA3, Homo sapiens, UniProt P0DMS8)
PARP16: Protein mono-ADP-ribosyltransferase PARP16 (PARP16, Homo sapiens, UniProt Q8N5Y8)

Oc1cccc(Nc2nc(-c3ccc(F)cc3F)cs2)c1  inhibition (AGTR1; cell-free assay; 10 µM): -7.2%
CCOc1ccc(N2C(=O)CC(NCCc3ccccc3Cl)C2=O)cc1 (stereo not shown)  inhibition (DRD2; enzyme activity, inhibitor; 10 µM): 42.5%
Cc1ccc(N=Nc2sc(NN=C(CS(=O)(=O)c3ccccc3)c3ccc(C)cc3)nc2C)cc1  inhibition (BRAF V600E; enzyme activity, inhibitor, ATP luminescence; 0.1 µM): 48%
CC(=O)N[C@H]1CSSC[C@@H](C(=O)N[C@H](Cc2c[nH]c3ccccc23)C(N)=O)NC(=O)[C@@H](Cc2ccccc2)NC(=O)[C@H](CCCNC(=N)N)NC1=O  inhibition (Melanocortin receptor 3 (MC3R, Homo sapiens, UniProt P41968); ligand displacement, radioligand; 10 µM, 40 min): 35%
Cc1ccc(C(CS(=O)(=O)c2ccccc2)=NNC2=NC(=O)C(=NNc3ccc([N+](=O)[O-])cc3)S2)cc1  inhibition (BRAF V600E; enzyme activity, inhibitor, ATP luminescence; 0.1 µM): 49%
CNCc1ccc(-c2cc(-c3nc(-c4ccc(S(=O)(=O)C(C)C)cc4)cnc3N)on2)cc1  inhibition (Blk; enzyme activity, inhibitor; 0.4 µM): 2%
O=C1C2CCCN2C(=O)N1CCCCN1CCN(c2cccc(C(F)(F)F)c2)CC1 (stereo not shown)  inhibition (DRD2; enzyme activity, inhibitor; 10 µM): 10%
O=C(c1ccc(F)cc1)N(Cc1ccccc1)C1CCCCC1  inhibition (Neuropeptide Y receptor type 1 (NPY1R, Homo sapiens, UniProt P25929); cell-free assay; 10 µM): -9%
Cc1ccc(C(CS(=O)(=O)c2ccccc2)=NNC2=NC(=O)C(=NNc3ccccc3)S2)cc1  inhibition (BRAF V600E; enzyme activity, inhibitor, ATP luminescence; 10 nM): 32%
CN(C)C1CCN(CC#Cc2nn(C3CCCC3)c3nc(NCc4ccccc4)ncc23)C1 (stereo not shown)  inhibition (Mitogen-activated protein kinase 8 (MAPK8, Homo sapiens, UniProt P45983); enzyme activity, inhibitor, FRET; 10 µM): 8%
CC(C)CC(C)N1CCCn2c1nc1c2c(=O)n(C)c(=O)n1C (stereo not shown)  inhibition (ADORA3; ligand displacement, radioligand; 10 µM, cell membranes): 22%
Cc1ccc(C(CS(=O)(=O)c2ccccc2)=NN=C2N=C(c3ccc(Br)cc3)CS2)cc1  inhibition (BRAF V600E; enzyme activity, inhibitor, ATP luminescence; 10 nM): 43%
CN(C(=O)N(C)C1C2CC3CC(C2)CC1C3)c1ccc(F)c(F)c1F (stereo not shown)  inhibition (ephB (Mycobacterium tuberculosis, UniProt I6YC03); enzyme activity, inhibitor; 10 nM): < 1%
Cc1ccc(CNC(=O)[C@H](CCc2ccccc2)NC(=O)[C@H](CCc2ccccc2)NC(=O)[C@H](CCc2ccccc2)NC(=O)c2cnc(C)cn2)cc1  inhibition (Neutrophil elastase (ELANE, Homo sapiens, UniProt P08246); enzyme activity, inhibitor; 100 µM): -8%
Nc1ccc2c(c1)CCCn1nnnc1-2  inhibition (PARP16; enzyme activity, inhibitor; 10 µM): 53%
NC(=S)NN=C(CS(=O)(=O)c1ccccc1)c1ccc(F)cc1  inhibition (BRAF V600E; enzyme activity, inhibitor, ATP luminescence; 10 nM): 34%
O=C(Nc1ccc(S(=O)(=O)N2CCC(Cl)CC2)cc1)c1ccc([N+](=O)[O-])o1  inhibition (ADORA3; ligand displacement, radioligand; 10 µM): 6%
Cn1cnc(Br)c1C1=CN(c2ncnc3[nH]cnc23)CCS1  inhibition (Serine/threonine-protein kinase Nek5 (NEK5, Homo sapiens, UniProt Q6P3R8); enzyme activity, inhibitor, radiometric; 2 µM): 90.4%
Cc1ccc(C(CS(=O)(=O)c2ccccc2)=NNc2nc(C)c(N=Nc3ccccc3)s2)cc1  inhibition (BRAF V600E; enzyme activity, inhibitor, ATP luminescence; 10 µM): 85%
O=C1CCCc2c(O)cccc2N1  inhibition (PARP16; enzyme activity, inhibitor; 10 µM): 0%
CCN(CC)CCNC(=O)c1c(C)[nH]c(/C=C2\C(=O)Nc3ccc(F)cc32)c1C  inhibition (Blk; enzyme activity, inhibitor; 0.3 µM): 36%
CCCCCN1CCCn2c1nc1c2c(=O)n(C)c(=O)n1C  inhibition (ADORA3; ligand displacement, radioligand; 10 µM, cell membranes): 21%
CC(=O)Nc1ccc(N2C(=O)CC(NCCc3ccccc3)C2=O)cc1 (stereo not shown)  inhibition (DRD2; enzyme activity, inhibitor; 10 µM): 37.8%
C=CCN1CCCn2c1nc1c2c(=O)n(C)c(=O)n1C  inhibition (ADORA3; ligand displacement, radioligand; 10 µM, cell membranes): 17%
Cc1ccc(C(CS(=O)(=O)c2ccccc2)=NNC2=NC(=O)C(=NNc3ccc(Cl)cc3)S2)cc1  inhibition (BRAF V600E; enzyme activity, inhibitor, ATP luminescence; 10 nM): 27%
O=C1NCCCc2ccc(F)cc21  inhibition (PARP16; enzyme activity, inhibitor; 10 µM): 74%
CCC(=O)c1ccc(OCC(O)CN2CCN(S(=O)(=O)N3CCCCC3)CC2)cc1 (stereo not shown)  inhibition (DRD2; enzyme activity, inhibitor; 10 µM): 6.8%
Cc1ccc(Nc2nccc(N(C)c3ccc4c(C)n(C)nc4c3)n2)cc1S(N)(=O)=O  inhibition (Dual specificity mitogen-activated protein kinase kinase 4 (Map2k4, Mus musculus, UniProt P47809); enzyme activity, inhibitor; 0.3 µM): 11%
COc1cc2c3c(c1OC)-c1cc4c(cc1CC3N(C)CC2)OCO4 (racemic)  inhibition (5-hydroxytryptamine receptor 1E (HTR1E, Homo sapiens, UniProt P28566); ligand displacement, radioligand; 10 µM): 62%
O=C(c1ccc(Cl)cc1)N(Cc1ccccc1)C1CCCCC1  inhibition (AGTR1; cell-free assay; 10 µM): -0.9%
CC(C)CN1CCCn2c1nc1c2c(=O)n(C)c(=O)n1C  inhibition (ADORA3; ligand displacement, radioligand; 10 µM, cell membranes): 18%
O=C1N=C(N2CCCCN2)S/C1=C\c1ccc(F)cc1O  inhibition (ADORA3; ligand displacement, radioligand; 10 µM): 27%
COc1ccc(-c2ccc(CNCC(O)c3ccccc3)o2)cc1Cl (stereo not shown)  inhibition (DRD2; enzyme activity, inhibitor; 10 µM): 46%
CCC(C)N1CCCn2c1nc1c2c(=O)n(C)c(=O)n1C (stereo not shown)  inhibition (ADORA3; ligand displacement, radioligand; 10 µM, cell membranes): 14%
COc1ccc2c(c1)C(=O)N(CCCN1CCN(c3ccccc3OC)CC1)C2  inhibition (DRD2; ligand displacement, radioligand; 10 µM): 85%
CNC(=O)c1cc(Oc2ccc(NC(=O)Nc3ccc(Cl)c(C(F)(F)F)c3)cc2)ccn1  inhibition (Blk; enzyme activity, inhibitor; 0.3 µM): -25%
COc1cc(NC(C)=O)c(Cl)cc1C(=O)Nc1nccs1  inhibition (AGTR1; cell-free assay; 10 µM): 4.8%
C=CN1CCCn2c1nc1c2c(=O)n(C)c(=O)n1C  inhibition (ADORA3; ligand displacement, radioligand; 10 µM, cell membranes): 11%
Cc1ccc(C(CS(=O)(=O)c2ccccc2)=NNc2nc(C)c(N=Nc3cccc(C)c3)s2)cc1  inhibition (BRAF V600E; enzyme activity, inhibitor, ATP luminescence; 0.1 µM): 63%
CCN(Cc1ccccc1C(F)(F)F)C(=O)C1CCN(S(=O)(=O)c2ccc3[nH]ncc3c2)CC1  inhibition (ADORA3; ligand displacement, radioligand; 10 µM): 14%
NS(=O)(=O)c1ccc(CCNCc2cccc3ccccc23)cc1  inhibition (DRD2; enzyme activity, inhibitor; 10 µM): 42.2%
CC(C)N1CCCn2c1nc1c2c(=O)n(C)c(=O)n1C  inhibition (ADORA3; ligand displacement, radioligand; 10 µM, cell membranes): 8%
O=C(c1cccc(Cl)c1)N1CCN(CCNc2cc(=O)oc3ccccc23)CC1  inhibition (DRD2; enzyme activity, inhibitor; 10 µM): -1.9%
CS(=O)(=O)Nc1cccc(-c2csc(NC(=O)CSc3nc4nccnc4c(=O)n3CCc3ccccc3)n2)c1  inhibition (Phosphatidylinositol 4-kinase type 2-alpha (PI4K2A, Homo sapiens, UniProt Q9BTU6); enzyme activity, inhibitor; 10 µM): 0%
CCCCCCN1CCCn2c1nc1c2c(=O)n(C)c(=O)n1C  inhibition (ADORA3; ligand displacement, radioligand; 10 µM, cell membranes): 39%
COc1ccccc1N1CCN(CC(O)Cn2cnc3c2c(=O)n(C)c(=O)n3C)CC1 (stereo not shown)  inhibition (DRD2; enzyme activity, inhibitor; 10 µM): 2.6%
